# Laboratory results reported in ChEMBL document CHEMBL5724801, “EUbOPEN Chemogenomics Library - Multiplex” (2024).
# Several values for one entry are separate records, joined by “and”; a condition that tells them apart may be missing. Identical values can stand only once.
# Tested on: Fibroblast
# Test: Multiplex assay against human fibroblast
# Assay type: toxicity, cell-based
# Outline: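 On a CQ1 microscope at 37°C and 5% CO2, live cells were imaged after compound addition. They had been stained at seeding with Hoechst33342, BioTracker Green Microtubule Cytoskeleton Dye, MitoTracker Red and Annexin V Alexa Fluor 680. CellPathfinder machine-learning gating assigned cells to Hoechst high-intensity objects or normal cells, normal cells to healthy, pyknosed or fragmented nuclei, and pyknosed cells to mitotic or apoptotic. Tubulin, mitochondrial-mass and membrane-permeability phenotypes are per cents of healthy-nucleus cells.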
# [1] = 12 h, 1 µM, compound concentration 1 uM
# [2] = 12 h, 10 µM, compound concentration 10 uM
# [3] = 24 h, 1 µM, compound concentration 1 uM
# [4] = 24 h, 10 µM, compound concentration 10 uM
# [5] = 48 h, 1 µM, compound concentration 1 uM
# [6] = 48 h, 10 µM, compound concentration 10 uM
structure (smiles),measurement,setting,value
CC(C)[C@H](C(=O)Nc1ccc(C(=O)NO)cc1)c1ccccc1 [AR-42],Population Apoptotic (%),[1],28.12% and 16.67%
same,Population Fragmented Nuclei (%),[1],8.81% and 7.87%
same,Population Healthy Nuclei (%),[1],74.61% and 85.39%
same,Population Hoechst High Intensity Objects (%),[1],0%
same,Population Membrane Permeable-Phenotype (%),[1],3.47% and 2.63%
same,Population Mitochondria Different-Phenotype (%),[1],4.17% and 7.89%
same,Population Mitotic Cells (%),[1],71.88% and 83.33%
same,Population Normal (%),[1],100%
same,Population Pyknosed Nuclei (%),[1],16.58% and 6.74%
same,Population Tubulin-Different-Phenotype (%),[1],4.17% and 7.24%
same,Total Cell Count,[1],193 and 178
same,Population Apoptotic (%),[2],32% and 26.67%
same,Population Fragmented Nuclei (%),[2],10.88% and 4.5%
same,Population Healthy Nuclei (%),[2],76.17% and 88.74%
same,Population Hoechst High Intensity Objects (%),[2],0%
same,Population Membrane Permeable-Phenotype (%),[2],6.8% and 2.54%
same,Population Mitochondria Different-Phenotype (%),[2],5.44% and 5.58%
same,Population Mitotic Cells (%),[2],68% and 73.33%
same,Population Normal (%),[2],100%
same,Population Pyknosed Nuclei (%),[2],12.95% and 6.76%
same,Population Tubulin-Different-Phenotype (%),[2],7.48% and 5.58%
same,Total Cell Count,[2],193 and 222
same,Population Apoptotic (%),[3],40% and 44.44%
same,Population Fragmented Nuclei (%),[3],11.98% and 8.95%
same,Population Healthy Nuclei (%),[3],80.21% and 86.32%
same,Population Hoechst High Intensity Objects (%),[3],0%
same,Population Membrane Permeable-Phenotype (%),[3],2.6% and 3.05%
same,Population Mitochondria Different-Phenotype (%),[3],2.6% and 3.66%
same,Population Mitotic Cells (%),[3],60% and 55.56%
same,Population Normal (%),[3],100%
same,Population Pyknosed Nuclei (%),[3],7.81% and 4.74%
same,Population Tubulin-Different-Phenotype (%),[3],1.95% and 1.83%
same,Total Cell Count,[3],192 and 190
same,Population Apoptotic (%),[4],50% and 57.14%
same,Population Fragmented Nuclei (%),[4],11.56% and 10.3%
same,Population Healthy Nuclei (%),[4],79.19% and 83.69%
same,Population Hoechst High Intensity Objects (%),[4],0%
same,Population Membrane Permeable-Phenotype (%),[4],3.65% and 0%
same,Population Mitochondria Different-Phenotype (%),[4],4.38% and 6.67%
same,Population Mitotic Cells (%),[4],50% and 42.86%
same,Population Normal (%),[4],100%
same,Population Pyknosed Nuclei (%),[4],9.25% and 6.01%
same,Population Tubulin-Different-Phenotype (%),[4],3.65% and 2.56%
same,Total Cell Count,[4],173 and 233
same,Population Apoptotic (%),[5],37.5% and 50%
same,Population Fragmented Nuclei (%),[5],15.15% and 11.46%
same,Population Healthy Nuclei (%),[5],76.77% and 82.29%
same,Population Hoechst High Intensity Objects (%),[5],0%
same,Population Membrane Permeable-Phenotype (%),[5],1.32% and 1.27%
same,Population Mitochondria Different-Phenotype (%),[5],19.74% and 7.59%
same,Population Mitotic Cells (%),[5],62.5% and 50%
same,Population Normal (%),[5],100%
same,Population Pyknosed Nuclei (%),[5],8.08% and 6.25%
same,Population Tubulin-Different-Phenotype (%),[5],2.63% and 3.8%
same,Total Cell Count,[5],198 and 192
same,Population Apoptotic (%),[6],31.48% and 89.58%
same,Population Fragmented Nuclei (%),[6],17.84% and 9.95%
same,Population Healthy Nuclei (%),[6],52.97% and 64.92%
same,Population Hoechst High Intensity Objects (%),[6],0%
same,Population Membrane Permeable-Phenotype (%),[6],1.02% and 3.23%
same,Population Mitochondria Different-Phenotype (%),[6],21.43% and 8.06%
same,Population Normal (%),[6],100%
same,Population Pyknosed Nuclei (%),[6],29.19% and 25.13%
same,Total Cell Count,[6],185 and 191
CCCCC[C@H](O)/C=C/[C@H]1[C@H](O)CC(=O)[C@@H]1CCCCCCC(=O)O [ALPROSTADIL],Population Apoptotic (%),[1],61% and 43%
same,Population Fragmented Nuclei (%),[1],16% and 23%
same,Population Healthy Nuclei (%),[1],71% and 57%
same,Population Hoechst High Intensity Objects (%),[1],0% and 4%
same,Population Membrane Permeable-Phenotype (%),[1],0% and 10%
same,Population Mitochondria Different-Phenotype (%),[1],1% and 2%
same,Population Mitotic Cells (%),[1],38% and 56%
same,Population Normal (%),[1],99% and 95%
same,Population Pyknosed Nuclei (%),[1],12% and 18%
same,Total Cell Count,[1],150 and 169
same,Population Apoptotic (%),[2],36% and 34%
same,Population Healthy Nuclei (%),[2],75% and 43%
same,Population Membrane Permeable-Phenotype (%),[2],2% and 11%
same,Population Mitochondria Different-Phenotype (%),[2],4% and 1%
same,Population Mitotic Cells (%),[2],63% and 65%
same,Population Normal (%),[2],94% and 83%
same,Population Pyknosed Nuclei (%),[2],17% and 31%
same,Population Tubulin-Different-Phenotype (%),[2],26% and 45%
same,Total Cell Count,[2],136 and 146
same,Population Apoptotic (%),[3],25% and 43%
same,Population Fragmented Nuclei (%),[3],15% and 22%
same,Population Healthy Nuclei (%),[3],73% and 53%
same,Population Hoechst High Intensity Objects (%),[3],0% and 2%
same,Population Membrane Permeable-Phenotype (%),[3],0% and 8%
same,Population Mitochondria Different-Phenotype (%),[3],1% and 8%
same,Population Mitotic Cells (%),[3],75% and 56%
same,Population Normal (%),[3],99% and 97%
same,Population Pyknosed Nuclei (%),[3],10% and 24%
same,Population Tubulin-Different-Phenotype (%),[3],15% and 40%
same,Total Cell Count,[3],147 and 165
same,Population Apoptotic (%),[4],63% and 30%
same,Population Fragmented Nuclei (%),[4],14% and 27%
same,Population Healthy Nuclei (%),[4],69% and 45%
same,Population Membrane Permeable-Phenotype (%),[4],0% and 16%
same,Population Mitochondria Different-Phenotype (%),[4],2% and 3%
same,Population Mitotic Cells (%),[4],36% and 69%
same,Population Normal (%),[4],97% and 86%
same,Population Pyknosed Nuclei (%),[4],15% and 26%
same,Total Cell Count,[4],147 and 157
same,Population Apoptotic (%),[5],32% and 55%
same,Population Fragmented Nuclei (%),[5],18% and 26%
same,Population Healthy Nuclei (%),[5],62% and 51%
same,Population Hoechst High Intensity Objects (%),[5],1% and 3%
same,Population Membrane Permeable-Phenotype (%),[5],1% and 6%
same,Population Mitochondria Different-Phenotype (%),[5],4% and 8%
same,Population Mitotic Cells (%),[5],67% and 44%
same,Population Normal (%),[5],98% and 96%
same,Population Pyknosed Nuclei (%),[5],18% and 21%
same,Population Tubulin-Different-Phenotype (%),[5],30% and 44%
same,Total Cell Count,[5],152 and 162
same,Population Apoptotic (%),[6],62% and 48%
same,Population Fragmented Nuclei (%),[6],11% and 33%
same,Population Healthy Nuclei (%),[6],62% and 44%
same,Population Mitochondria Different-Phenotype (%),[6],7%
same,Population Mitotic Cells (%),[6],37% and 51%
same,Population Normal (%),[6],97% and 83%
same,Population Pyknosed Nuclei (%),[6],26% and 22%
same,Population Tubulin-Different-Phenotype (%),[6],34% and 60%
same,Total Cell Count,[6],144
Cn1cc(C(=O)OCC2CCN(CCNS(C)(=O)=O)CC2)c2ccccc21,Population Apoptotic (%),[1],44% and 33%
same,Population Fragmented Nuclei (%),[1],13% and 21%
same,Population Healthy Nuclei (%),[1],71% and 46%
same,Population Hoechst High Intensity Objects (%),[1],1% and 4%
same,Population Membrane Permeable-Phenotype (%),[1],0% and 9%
same,Population Mitochondria Different-Phenotype (%),[1],3% and 1%
same,Population Mitotic Cells (%),[1],55% and 66%
same,Population Normal (%),[1],98% and 95%
same,Population Pyknosed Nuclei (%),[1],14% and 32%
same,Population Tubulin-Different-Phenotype (%),[1],23% and 37%
same,Total Cell Count,[1],202 and 164
same,Population Apoptotic (%),[2],48% and 25%
same,Population Fragmented Nuclei (%),[2],29% and 32%
same,Population Healthy Nuclei (%),[2],55% and 51%
same,Population Hoechst High Intensity Objects (%),[2],3% and 5%
same,Population Membrane Permeable-Phenotype (%),[2],0% and 5%
same,Population Mitochondria Different-Phenotype (%),[2],9% and 7%
same,Population Mitotic Cells (%),[2],51% and 75%
same,Population Normal (%),[2],96% and 94%
same,Population Pyknosed Nuclei (%),[2],14% and 16%
same,Population Tubulin-Different-Phenotype (%),[2],41% and 47%
same,Total Cell Count,[2],207 and 184
same,Population Apoptotic (%),[3],31% and 30%
same,Population Fragmented Nuclei (%),[3],13% and 25%
same,Population Healthy Nuclei (%),[3],74% and 47%
same,Population Hoechst High Intensity Objects (%),[3],5% and 2%
same,Population Membrane Permeable-Phenotype (%),[3],0% and 7%
same,Population Mitochondria Different-Phenotype (%),[3],0% and 6%
same,Population Mitotic Cells (%),[3],68% and 69%
same,Population Normal (%),[3],94% and 97%
same,Population Pyknosed Nuclei (%),[3],11% and 26%
same,Population Tubulin-Different-Phenotype (%),[3],23% and 48%
same,Total Cell Count,[3],201 and 168
same,Population Apoptotic (%),[4],80% and 41%
same,Population Fragmented Nuclei (%),[4],33% and 40%
same,Population Healthy Nuclei (%),[4],53% and 43%
same,Population Hoechst High Intensity Objects (%),[4],5% and 4%
same,Population Membrane Permeable-Phenotype (%),[4],0% and 3%
same,Population Mitochondria Different-Phenotype (%),[4],3% and 5%
same,Population Mitotic Cells (%),[4],20% and 58%
same,Population Normal (%),[4],94% and 95%
same,Population Pyknosed Nuclei (%),[4],13% and 16%
same,Population Tubulin-Different-Phenotype (%),[4],42% and 52%
same,Total Cell Count,[4],201 and 188
same,Population Apoptotic (%),[5],54% and 52%
same,Population Fragmented Nuclei (%),[5],14% and 33%
same,Population Healthy Nuclei (%),[5],72% and 54%
same,Population Hoechst High Intensity Objects (%),[5],5% and 4%
same,Population Membrane Permeable-Phenotype (%),[5],0% and 5%
same,Population Mitochondria Different-Phenotype (%),[5],1% and 2%
same,Population Mitotic Cells (%),[5],45% and 47%
same,Population Normal (%),[5],94% and 95%
same,Population Pyknosed Nuclei (%),[5],12%
same,Population Tubulin-Different-Phenotype (%),[5],23% and 43%
same,Total Cell Count,[5],197 and 177
same,Population Apoptotic (%),[6],68% and 50%
same,Population Fragmented Nuclei (%),[6],28% and 40%
same,Population Healthy Nuclei (%),[6],58% and 46%
same,Population Hoechst High Intensity Objects (%),[6],9% and 6%
same,Population Membrane Permeable-Phenotype (%),[6],0% and 2%
same,Population Mitochondria Different-Phenotype (%),[6],9% and 8%
same,Population Mitotic Cells (%),[6],32% and 50%
same,Population Normal (%),[6],90% and 93%
same,Population Pyknosed Nuclei (%),[6],13% and 12%
same,Population Tubulin-Different-Phenotype (%),[6],49% and 60%
same,Total Cell Count,[6],199 and 190
